The results in this text go back to ChEMBL document CHEMBL3784960, “New 4-Functionalized Glutamate Analogues Are Selective Agonists at Metabotropic Glutamate Receptor Subtype 2 or Selective Agonists at Metabotropic Glutamate Receptor Group III” (J Med Chem, 2016).

Structures are written as SMILES. The source made the active and inactive calls. The calls are words filed in the database; no cut-off is given here.

Assay [1] has as its target T1, Metabotropic glutamate receptor 2 (Rattus norvegicus, UniProt P31421). Nature of the assay: Agonist activity at rat mGlu2 receptor expressed in HEK293 cells assessed as IP1 accumulation by IP-One functional assay. In kind it is cell-based. An outline of the steps: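 HEK293 cells were transiently electroporated with the rat receptor plus a chimeric Gi/Gq protein for PLC coupling and EAAC1. Medium was replaced by Glutamax at least 2 h before agonist. IP1 accumulation was measured by HTRF 24 h post-transfection, at least in duplicate.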

Assay [2] deals with T2, Metabotropic glutamate receptor 5 (Rattus norvegicus, UniProt P31424). Put plainly: Agonist activity at rat mGlu5 receptor expressed in HEK293 cells assessed as IP1 accumulation by IP-One functional assay. In kind it is cell-based.
In assay [3] the target is T3, Excitatory amino acid transporter 1 (Homo sapiens, UniProt P43003). Put plainly: Substrate activity at human EAAT1 assessed as [3H]Asp uptake measured up to 300 uM.
Assay [4] concerns the target T4, Metabotropic glutamate receptor 3 (Rattus norvegicus, UniProt P31422). Put plainly: Agonist activity at rat mGlu3 receptor by FRET based mGlu sensor assay. An outline of the steps:
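Receptor carried an N-terminal SNAP-tag and was transfected into HEK293 cells. At 24 h, surface receptors were labelled for 1 h with 100 nM SNAP-Lumi4-Tb (donor) and 60 nM SNAP Green (acceptor), washed three times, then drug was added. Time-resolved FRET was recorded at 520 nm, at least in duplicate. EC50 ± SEM came from n = 4−6 experiments.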

The target in assay [5] is T5, Excitatory amino acid transporter 3 (Homo sapiens, UniProt P43005).
T5 sequence (P43005 whole entry): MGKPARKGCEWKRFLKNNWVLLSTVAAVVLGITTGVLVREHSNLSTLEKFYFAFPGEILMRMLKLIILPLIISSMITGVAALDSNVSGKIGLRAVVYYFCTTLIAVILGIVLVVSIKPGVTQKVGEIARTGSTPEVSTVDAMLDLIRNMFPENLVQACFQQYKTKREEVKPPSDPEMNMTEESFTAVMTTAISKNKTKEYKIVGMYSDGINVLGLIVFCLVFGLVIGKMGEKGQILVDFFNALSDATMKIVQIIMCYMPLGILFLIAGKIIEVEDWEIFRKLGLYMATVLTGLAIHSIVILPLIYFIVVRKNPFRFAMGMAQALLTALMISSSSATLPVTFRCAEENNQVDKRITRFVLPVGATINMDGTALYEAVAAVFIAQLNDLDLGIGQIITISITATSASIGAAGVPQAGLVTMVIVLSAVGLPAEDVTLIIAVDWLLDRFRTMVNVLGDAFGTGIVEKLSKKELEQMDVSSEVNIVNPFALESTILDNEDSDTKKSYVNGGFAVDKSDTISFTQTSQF
Nature of the assay: Inhibition of human EAAT3 assessed as [3H]Asp uptake.

Assay [6] concerns the target T6, Metabotropic glutamate receptor 4 (Rattus norvegicus, UniProt P31423). Nature of the assay: Agonist activity at rat mGlu4 receptor expressed in HEK293 cells assessed as IP1 accumulation by IP-One functional assay. In kind it is cell-based. An outline of the steps: (§1)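 HEK293 cells were transiently electroporated with the rat receptor plus a chimeric Gi/Gq protein for PLC coupling and EAAC1. Medium was replaced by Glutamax at least 2 h before agonist. IP1 accumulation was measured by HTRF 24 h post-transfection, at least in duplicate. EC50 ± SEM came from n = 4−6 experiments.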

Assay [7] in a line: Displacement of [3H]AMPA from rat synaptosome AMPA receptor after 30 mins by microplate scintillation counter analysis. On the technique in general: Loss of bound radioactivity is the signal in a displacement assay; it reports binding, not function.
The target in assay [8] is Metabotropic glutamate receptor 3 (Rattus norvegicus) (UniProt P31422). Nature of the assay: Agonist activity at mGlu3 receptor (rat) assessed as IP1 accumulation preincubated with 3 uM LY341495 for 20 mins followed by addition of 1 mM of compound by IP-One functional assay.
Assay [9] can be described thus: Displacement of [3H]KA from rat synaptosome KA receptor after 60 mins by microplate scintillation counter analysis.
The target of another assay is Glutamate NMDA receptor. Put plainly: Displacement of [3H]CGP from rat synaptosome NMDA receptor after 60 mins by microplate scintillation counter analysis. In kind it is protein-complex assay.
Assay [10] concerns the target T7, Metabotropic glutamate receptor 1 (Rattus norvegicus, UniProt P23385). Nature of the assay: Agonist activity at rat mGlu1 receptor expressed in HEK293 cells assessed as IP1 accumulation by IP-One functional assay. The assay is classed as cell-based. The method, boiled down:
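Rat group I receptor transiently electroporated into HEK293 with the EAAC1 glutamate transporter; medium switched to Glutamax at least 2 h before stimulation. IP1 was read by HTRF (IP-One kit) 24 h after transfection. Runs were at least in duplicate, with EC50 ± SEM from n = 4−6 experiments.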

Assay [11] has as its target T1, Metabotropic glutamate receptor 2. Put plainly: Agonist activity at rat mGlu2 receptor by FRET based mGlu sensor assay. An outline of the steps:
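Receptor carried an N-terminal SNAP-tag and was transfected into HEK293 cells. At 24 h, surface receptors were labelled for 1 h with 100 nM SNAP-Lumi4-Tb (donor) and 60 nM SNAP Green (acceptor), washed three times, then drug was added. Time-resolved FRET was recorded at 520 nm, at least in duplicate.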

Assay [12] deals with T8, Excitatory amino acid transporter 2 (Homo sapiens, UniProt P43004). Nature of the assay: Substrate activity at human EAAT2 assessed as [3H]Asp uptake measured up to 300 uM.
Assay [13] deals with Metabotropic glutamate receptor 7 (Rattus norvegicus, UniProt P35400). Nature of the assay: Agonist activity at rat mGlu7 receptor expressed in HEK293 cells assessed as IP1 accumulation by IP-One functional assay. In kind it is cell-based. The method, boiled down: as §1
The target in assay [14] is Metabotropic glutamate receptor 8 (Rattus norvegicus, UniProt P70579). Put plainly: Agonist activity at rat mGlu8 receptor expressed in HEK293 cells assessed as IP1 accumulation by IP-One functional assay. In kind it is cell-based. The method, boiled down:
as §1

In assay [15] the target is Metabotropic glutamate receptor 2 (Homo sapiens) (UniProt Q14416). Nature of the assay: Agonist activity at mGlu2 receptor (unknown origin) assessed as IP1 accumulation preincubated with 3 uM LY341495 for 20 mins followed by addition of 1 mM of compound by IP-One functional assay. The method, boiled down:
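Single-dose test in HEK293 cells cotransfected with rat receptor, chimeric Gi/Gq and EAAC1. Cells were pretreated with 3 μM LY341495 for 20 min at 37 °C, washed twice, then stimulated with 1 mM compound. IP1 was read by HTRF 24 h post-transfection. Comparison was against vehicle by one-way ANOVA with Dunnett's test.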

Assay [16] has as its target T8, Excitatory amino acid transporter 2. Put plainly: Inhibition of human EAAT2 assessed as [3H]Asp uptake.
The target in assay [17] is Metabotropic glutamate receptor 6 (Rattus norvegicus, UniProt P35349). Put plainly: Agonist activity at rat mGlu6 receptor expressed in HEK293 cells assessed as IP1 accumulation by IP-One functional assay. The assay is classed as cell-based. An outline of the steps:
as §1

The target in assay [18] is T3, Excitatory amino acid transporter 1. Nature of the assay: Inhibition of human EAAT1 assessed as [3H]Asp uptake.
Assay [19] has as its target Metabotropic glutamate receptor 7 (Homo sapiens, UniProt Q14831). Nature of the assay: Agonist activity at human mGlu7 receptor expressed in HEK293 assessed as inhibition of forskolin stimulated cAMP production. The assay is classed as functional, cell-based. On the technique in general: cAMP levels reflect the balance of adenylyl cyclase and phosphodiesterase activity.

Assay [20] has as its target T2, Metabotropic glutamate receptor 5. Put plainly: Agonist activity at rat mGlu5 receptor expressed in HEK293 cells by intracellular Ca2+ mobilization assay. The assay is classed as functional, cell-based. (In general: A change in cytosolic calcium serves as a functional read-out for many receptors and channels.)
The target of assay [21] is T4, Metabotropic glutamate receptor 3. Put plainly: Agonist activity at rat mGlu3 receptor expressed in HEK293 cells by [35S]GTP-gamma binding assay. In kind it is cell-based.
The target in assay [22] is T1, Metabotropic glutamate receptor 2. Put plainly: Agonist activity at rat mGlu2 receptor expressed in HEK293 cells by [35S]GTP-gamma binding assay. The assay is classed as cell-based.
The target of assay [23] is T6, Metabotropic glutamate receptor 4. Put plainly: Agonist activity at rat mGlu4 receptor expressed in HEK293 cells assessed as inhibition of forskolin stimulated cAMP production. In kind it is functional, cell-based.
Assay [24] addresses T7, Metabotropic glutamate receptor 1. Put plainly: Agonist activity at rat mGlu1 receptor expressed in HEK293 cells by intracellular Ca2+ mobilization assay. The assay is classed as functional, cell-based.

Chain of Metabotropic glutamate receptor 8 (P70579 whole entry): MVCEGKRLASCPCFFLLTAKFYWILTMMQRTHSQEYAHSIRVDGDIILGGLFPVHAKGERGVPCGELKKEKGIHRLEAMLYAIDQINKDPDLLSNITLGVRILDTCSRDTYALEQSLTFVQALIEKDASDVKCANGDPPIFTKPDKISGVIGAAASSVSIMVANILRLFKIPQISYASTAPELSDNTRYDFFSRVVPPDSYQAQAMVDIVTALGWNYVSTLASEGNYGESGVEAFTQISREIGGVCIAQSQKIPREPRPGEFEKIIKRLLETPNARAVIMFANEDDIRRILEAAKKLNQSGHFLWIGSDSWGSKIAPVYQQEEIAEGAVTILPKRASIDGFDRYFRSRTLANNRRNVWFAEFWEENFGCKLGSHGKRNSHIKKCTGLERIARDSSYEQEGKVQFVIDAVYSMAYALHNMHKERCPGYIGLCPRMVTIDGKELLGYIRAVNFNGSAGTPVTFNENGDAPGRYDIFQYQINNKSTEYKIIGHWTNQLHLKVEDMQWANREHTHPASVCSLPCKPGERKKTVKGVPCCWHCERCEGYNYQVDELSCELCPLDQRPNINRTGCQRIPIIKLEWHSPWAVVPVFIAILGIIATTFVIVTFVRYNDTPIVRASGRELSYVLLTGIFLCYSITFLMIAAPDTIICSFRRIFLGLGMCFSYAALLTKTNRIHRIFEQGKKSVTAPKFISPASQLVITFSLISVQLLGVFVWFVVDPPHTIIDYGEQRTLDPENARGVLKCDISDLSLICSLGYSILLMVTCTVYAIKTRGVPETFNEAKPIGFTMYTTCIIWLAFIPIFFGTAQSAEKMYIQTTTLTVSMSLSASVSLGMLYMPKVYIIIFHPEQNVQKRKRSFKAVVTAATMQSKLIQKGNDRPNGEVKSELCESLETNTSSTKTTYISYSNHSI
T2 sequence (P31424 whole entry): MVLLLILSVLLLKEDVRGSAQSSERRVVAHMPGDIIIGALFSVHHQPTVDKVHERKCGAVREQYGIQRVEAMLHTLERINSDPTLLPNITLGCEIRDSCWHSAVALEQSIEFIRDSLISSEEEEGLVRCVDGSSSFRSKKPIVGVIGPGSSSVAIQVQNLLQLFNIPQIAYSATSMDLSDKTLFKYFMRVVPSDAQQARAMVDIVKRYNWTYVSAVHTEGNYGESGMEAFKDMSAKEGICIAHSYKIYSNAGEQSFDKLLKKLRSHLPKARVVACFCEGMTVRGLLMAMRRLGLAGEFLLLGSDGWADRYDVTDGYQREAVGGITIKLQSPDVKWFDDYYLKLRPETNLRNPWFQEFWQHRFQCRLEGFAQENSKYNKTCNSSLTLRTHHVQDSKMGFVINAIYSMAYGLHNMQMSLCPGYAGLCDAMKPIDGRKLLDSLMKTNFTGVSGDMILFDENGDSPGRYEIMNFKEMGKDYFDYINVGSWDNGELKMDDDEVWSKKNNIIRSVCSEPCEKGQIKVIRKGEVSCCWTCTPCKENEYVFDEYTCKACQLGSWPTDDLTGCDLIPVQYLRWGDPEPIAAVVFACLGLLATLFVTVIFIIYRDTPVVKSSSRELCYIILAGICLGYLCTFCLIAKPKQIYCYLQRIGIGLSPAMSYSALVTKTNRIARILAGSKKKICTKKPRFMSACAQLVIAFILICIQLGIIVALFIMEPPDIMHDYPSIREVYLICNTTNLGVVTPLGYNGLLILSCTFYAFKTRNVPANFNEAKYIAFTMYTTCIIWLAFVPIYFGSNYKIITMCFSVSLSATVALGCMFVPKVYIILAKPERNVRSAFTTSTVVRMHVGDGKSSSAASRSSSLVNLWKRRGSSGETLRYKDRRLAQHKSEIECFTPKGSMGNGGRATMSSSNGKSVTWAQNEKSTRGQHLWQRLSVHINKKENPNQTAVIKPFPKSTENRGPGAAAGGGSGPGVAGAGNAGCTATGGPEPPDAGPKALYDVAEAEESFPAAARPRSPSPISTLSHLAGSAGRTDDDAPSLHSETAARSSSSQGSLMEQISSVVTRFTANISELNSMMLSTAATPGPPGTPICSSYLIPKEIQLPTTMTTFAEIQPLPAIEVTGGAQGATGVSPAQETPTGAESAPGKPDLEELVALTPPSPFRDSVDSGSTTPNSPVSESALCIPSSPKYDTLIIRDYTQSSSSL
T6 sequence (P31423 whole entry): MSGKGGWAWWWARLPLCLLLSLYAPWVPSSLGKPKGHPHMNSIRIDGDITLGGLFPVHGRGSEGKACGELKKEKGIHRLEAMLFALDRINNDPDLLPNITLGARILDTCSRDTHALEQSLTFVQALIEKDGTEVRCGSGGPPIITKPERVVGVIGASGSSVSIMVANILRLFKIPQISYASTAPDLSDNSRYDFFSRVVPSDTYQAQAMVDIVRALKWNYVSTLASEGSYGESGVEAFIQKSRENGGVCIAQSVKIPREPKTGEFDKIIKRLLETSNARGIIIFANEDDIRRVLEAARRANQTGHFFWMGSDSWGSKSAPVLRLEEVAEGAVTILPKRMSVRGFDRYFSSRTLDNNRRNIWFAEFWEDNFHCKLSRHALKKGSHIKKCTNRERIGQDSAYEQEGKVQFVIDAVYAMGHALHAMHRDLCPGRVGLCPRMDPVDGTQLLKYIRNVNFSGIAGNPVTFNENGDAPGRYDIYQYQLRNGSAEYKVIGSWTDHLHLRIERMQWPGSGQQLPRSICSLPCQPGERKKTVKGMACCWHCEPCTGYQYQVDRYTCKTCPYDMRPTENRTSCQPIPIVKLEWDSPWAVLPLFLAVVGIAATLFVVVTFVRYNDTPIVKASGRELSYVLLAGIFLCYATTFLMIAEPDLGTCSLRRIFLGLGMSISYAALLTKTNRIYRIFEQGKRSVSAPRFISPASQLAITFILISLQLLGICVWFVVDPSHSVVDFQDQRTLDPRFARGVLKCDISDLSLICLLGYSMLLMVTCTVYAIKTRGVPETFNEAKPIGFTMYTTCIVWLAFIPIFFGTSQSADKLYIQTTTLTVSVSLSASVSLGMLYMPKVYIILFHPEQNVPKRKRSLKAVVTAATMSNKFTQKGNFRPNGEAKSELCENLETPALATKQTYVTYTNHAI
Chain of Metabotropic glutamate receptor 7 (Rattus norvegicus, UniProt P35400) (P35400 whole entry): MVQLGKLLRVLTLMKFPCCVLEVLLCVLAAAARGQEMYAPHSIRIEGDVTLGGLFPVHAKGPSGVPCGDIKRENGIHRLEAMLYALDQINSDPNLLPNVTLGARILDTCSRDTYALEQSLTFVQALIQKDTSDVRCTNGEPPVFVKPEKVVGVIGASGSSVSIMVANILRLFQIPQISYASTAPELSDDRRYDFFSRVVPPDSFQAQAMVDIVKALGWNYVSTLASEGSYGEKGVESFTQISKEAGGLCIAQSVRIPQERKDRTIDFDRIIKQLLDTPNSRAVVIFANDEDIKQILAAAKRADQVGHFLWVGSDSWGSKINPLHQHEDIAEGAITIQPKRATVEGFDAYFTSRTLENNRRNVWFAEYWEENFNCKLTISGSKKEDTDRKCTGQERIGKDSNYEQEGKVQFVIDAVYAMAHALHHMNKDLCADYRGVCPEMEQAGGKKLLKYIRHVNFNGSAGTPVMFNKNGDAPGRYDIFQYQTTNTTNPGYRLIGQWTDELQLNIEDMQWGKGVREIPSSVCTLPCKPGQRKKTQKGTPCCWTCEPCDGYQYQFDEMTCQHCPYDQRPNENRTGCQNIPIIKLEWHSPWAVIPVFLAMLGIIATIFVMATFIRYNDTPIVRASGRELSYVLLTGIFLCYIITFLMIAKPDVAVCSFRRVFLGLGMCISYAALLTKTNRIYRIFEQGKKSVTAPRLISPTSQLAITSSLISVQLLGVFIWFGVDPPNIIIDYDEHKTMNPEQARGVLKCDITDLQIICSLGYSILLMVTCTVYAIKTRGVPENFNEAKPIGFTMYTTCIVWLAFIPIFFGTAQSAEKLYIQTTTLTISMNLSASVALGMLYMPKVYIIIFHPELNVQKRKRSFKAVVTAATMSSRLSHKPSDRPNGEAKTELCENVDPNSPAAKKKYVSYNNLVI
Chain of Metabotropic glutamate receptor 6 (P35349 whole entry): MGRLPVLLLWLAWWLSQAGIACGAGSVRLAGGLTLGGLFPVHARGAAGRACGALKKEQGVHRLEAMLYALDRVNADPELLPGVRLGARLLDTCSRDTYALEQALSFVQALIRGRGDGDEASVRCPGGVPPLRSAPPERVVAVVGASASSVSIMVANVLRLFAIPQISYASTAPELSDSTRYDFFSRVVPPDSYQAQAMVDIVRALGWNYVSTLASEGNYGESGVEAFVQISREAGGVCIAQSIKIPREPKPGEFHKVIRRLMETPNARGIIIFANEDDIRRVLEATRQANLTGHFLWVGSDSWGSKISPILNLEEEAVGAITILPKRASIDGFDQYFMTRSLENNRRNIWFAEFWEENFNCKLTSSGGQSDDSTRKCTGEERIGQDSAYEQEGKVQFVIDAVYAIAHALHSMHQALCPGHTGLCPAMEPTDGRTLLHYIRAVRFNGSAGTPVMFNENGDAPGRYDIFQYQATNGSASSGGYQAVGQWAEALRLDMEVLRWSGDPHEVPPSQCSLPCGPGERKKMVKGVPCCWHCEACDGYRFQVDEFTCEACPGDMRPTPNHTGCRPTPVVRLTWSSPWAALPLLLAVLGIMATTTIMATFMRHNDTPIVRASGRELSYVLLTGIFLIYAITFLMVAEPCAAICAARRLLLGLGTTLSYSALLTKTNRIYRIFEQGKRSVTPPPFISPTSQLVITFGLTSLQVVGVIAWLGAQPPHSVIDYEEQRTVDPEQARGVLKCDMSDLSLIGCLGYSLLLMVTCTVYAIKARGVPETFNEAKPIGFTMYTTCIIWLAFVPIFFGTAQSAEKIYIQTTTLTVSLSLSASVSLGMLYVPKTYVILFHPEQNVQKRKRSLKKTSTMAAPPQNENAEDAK
Chain of Metabotropic glutamate receptor 7 (Homo sapiens, UniProt Q14831) (Q14831 whole entry): as the sequence (P35400 whole entry) above, with G5R, V27A, H454N, T488S, S520A, N578D counted along it

For orientation: IC50 means the concentration needed to halve the response being measured. Broadly, the Ki is a dissociation constant, usually derived from enzyme kinetics or from competition with a known ligand. On to `N[C@@H](C[C@]1(C(=O)O)C[C@H]1C(=O)O)C(=O)O`, for which the EC50 is 145 µM in [1]; more than 1 mM in [2]; more than 1 mM in assay [4]; 0.13 µM in assay [6]; more than 1 mM in [10]; more than 1000 µM in assay [11]. Also, the EC50 in assay [13] was 120 µM; in assay [14] it was 0.68 µM; in [17], 0.49 µM. In addition, the outcome in assay [3], in assay [8] and in assay [12] was inactive. In addition, the IC50 in [5] is more than 300 µM; in assay [7] it was more than 100 µM; in assay [9], more than 100 µM; in assay [16], more than 300 µM; in [18], more than 300 µM. Affinity on Glutamate NMDA receptor was put at a Ki of 13 µM. Further, in assay [15], the outcome was Active.

`N[C@@H](C[C@]1(C(=O)O)C[C@@H]1C(=O)O)C(=O)O`: the EC50 in assay [1] is 33.7 µM; in [2], more than 1 mM; in assay [4] it was more than 1 mM; in assay [6] it was more than 1000 µM; in assay [10], more than 1 mM; in assay [11], 119 µM. The EC50 in assay [13], in assay [14] and in assay [17] was more than 1000 µM throughout. Moreover, the outcome in assay [3], in [8] and in assay [12] was inactive. The IC50 was more than 300 µM in [5]; more than 100 µM in assay [7]; more than 100 µM in assay [9]; more than 300 µM in assay [16]; more than 300 µM in [18]. The compound also yielded a Ki at Glutamate NMDA receptor of more than 100 µM. Besides, in [15], the result was Active.

For `N[C@@H](C[C@@H](CCC(=O)O)C(=O)O)C(=O)O`, the EC50 in assay [19] is more than 1 mM; in assay [20] it was more than 1 mM; in assay [1], 34.2 µM; in assay [2], more than 1 mM; in [4], more than 1 mM; in assay [21], 348 µM. Further, the EC50 is 1630 nM in assay [22] (read-out: EC50); 1660 nM in [22] (read-out: pEC50 (converted)); not below 100 µM in assay [6]; more than 1 mM in [23]; more than 1 mM in assay [10]; 120 µM in assay [11]. The EC50 in [13] was more than 1000 µM; in assay [14], more than 1000 µM; in [24], more than 1 mM; in assay [17] it was more than 1000 µM. Also, the outcome in [3], in [8] and in assay [12] was inactive. The IC50 was more than 300 µM in assay [5]; more than 100 µM in assay [7]; more than 100 µM in assay [9]; more than 300 µM in assay [16]; more than 300 µM in [18]. Moreover, the result in [15] was Active.
